Compound activity as filed in PubChem BioAssay.
The sample as a whole holds a higher share of hits than the screen did.
KDM4C inh = inhibitors of GASC-1 (KDM4C) histone demethylase, primary screen, biochemical, single concentration HTS; AID 720574, 2013; inhibition, % at 12.5 µM; hit rate 0.15% among 96,000; Lysine-specific demethylase 4C (Homo sapiens), Q9H3R0; GST-KDM4C 2-372, H3K9me3 peptide, LANCE TR-FRET;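 active means mean replicate inhibition above about 25%, with at least 55% of replicates also reaching it, limit read from the data, passing the limit was not always enough; inconclusive means only one of those two conditions met; inactive means neither condition met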
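Material: GST-tagged GASC-1 (JMJD2C) catalytic fragment, aa 2-372. Input: enzyme final amount 10 nM. Medium: HEPES buffer, pH 7.5, plus ascorbate. Reagent: H3K9me3 peptide substrate, Fe(II), 2-oxoglutarate. Doses: single dose. Times: reaction 30 min RT, detection step 1 h RT. Measured by: LANCE TR-FRET. Evaluation: Fall in 671/618 emission ratio as inhibition.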
IDH1 mut inh = inhibitors of IDH1 R132H reductase, primary screen, biochemical, plate reader, single point | Isocitrate dehydrogenase [NADP] cytoplasmic (Homo sapiens), O75874 | diaphorase/resazurin fluorescence, 60 min | inhibition, % at 10 µM | hit rate 0.18% among 70,000 | AID 624101, 2012; in the data active means inhibition above about 34%; inconclusive means no clear call, values can overlap the other calls; inactive means below about 11%
Target sequence (O75874 whole entry R132H): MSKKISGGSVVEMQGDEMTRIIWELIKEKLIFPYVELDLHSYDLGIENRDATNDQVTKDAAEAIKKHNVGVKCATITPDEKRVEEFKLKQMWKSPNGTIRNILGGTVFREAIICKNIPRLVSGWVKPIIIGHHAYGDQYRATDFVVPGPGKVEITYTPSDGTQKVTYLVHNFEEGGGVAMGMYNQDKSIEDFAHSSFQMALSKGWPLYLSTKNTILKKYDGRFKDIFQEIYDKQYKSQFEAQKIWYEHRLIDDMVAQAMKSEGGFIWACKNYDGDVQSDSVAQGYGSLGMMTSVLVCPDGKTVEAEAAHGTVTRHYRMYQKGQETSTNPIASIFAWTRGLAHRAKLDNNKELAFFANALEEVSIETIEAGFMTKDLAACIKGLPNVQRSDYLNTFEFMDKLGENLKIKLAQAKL
T cruzi growth-1 = T. cruzi intracellular proliferation inhibitors, primary screen, cell-based, beta-gal Tulahuen parasites, NIH3T3 host, luminescence. T. cruzi beta-gal in NIH3T3, GalScreen luminescence, 90 h. hit rate 5.9% among 77,000. inhibition, % at 8.34 µM;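 active means mean inhibition above about 93%, with at least 55% of replicates each passing it, limit read from the data, passing the limit was not always enough; inconclusive means only one of those two conditions holds; inactive means neither condition holds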
T cruzi growth-2 = T. cruzi intracellular proliferation inhibitors, confirmation, cell-based, NIH3T3 host, beta-gal parasite, luminescence, cherry-pick; shares compounds with T cruzi growth-1; T. cruzi beta-gal in NIH3T3, GalScreen luminescence, 90 h; inhibition, % at 8.35 µM; hit rate 72% among 5,600;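 active means mean replicate inhibition above about 95% and at least 55% of replicates individually reaching it, limit read from the data; inconclusive means only one of the two criteria is met; inactive means neither criterion is met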
T cruzi growth-3 = inhibitors of intracellular T. cruzi replication, confirmation, NIH3T3 host cells, beta-gal parasites, cherry-pick, set 2 | T. cruzi beta-gal in NIH3T3, GalScreen luminescence, 90 h | hit rate 21% among 5,600 | inhibition, % at 2.09 µM | shares compounds with T cruzi growth-1;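 active means mean inhibition above about 95%, with at least 55% of replicates also reaching it, limit read from the data; inconclusive means meets just one of the two conditions; inactive means meets neither condition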
3T3 cytotox = cytotoxicity in mouse NIH/3T3 fibroblasts, confirmation, cytotoxicity control for T. cruzi proliferation inhibitor project, cell-based, cherry-pick, single point; hit rate 14% among 5,600; shares compounds with T cruzi growth-1; cytotoxicity (signal decrease), % at 8.35 µM; NIH/3T3 viability, CellTiter-Glo ATP luminescence, 90 h;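 active means mean signal decrease across replicates above about 35% based on untreated-well scatter, with enough replicates individually passing, limit read from the data; inconclusive means no rule stated though some were filed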
NIH3T3 tox 2 = NIH/3T3 fibroblast cytotoxicity, confirmation, cytotoxicity control, cell-based, cherry-pick, single point, set 2; NIH/3T3 viability, CellTiter-Glo ATP luminescence, 90 h; inhibition, % at 24.9 µM; AID 651744, 2012; hit rate 56% among 5,600; shares compounds with T cruzi growth-1;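 active means mean loss of cell viability signal at or above a set limit, and enough replicates individually reaching it; inconclusive means meets only the mean limit or only the replicate share; inactive means meets neither condition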
Each line names hits and unclear results; the compound was inactive in the other large screens (follow-up assays come after a bar, where shown); ! = a repeat was not active.

CNC[C@H]1Oc2cc(C#Cc3ccccn3)ccc2S(=O)(=O)N([C@@H](C)CO)C[C@@H]1C	T cruzi growth-1 101 | T cruzi growth-2 111 | T cruzi growth-3 inactive | 3T3 cytotox inactive | NIH3T3 tox 2 inactive
O=S(=O)(Cc1ccccc1)N1CCCCN2[C@H](C1)[C@H](c1ccc(-c3ccncc3)cc1)[C@@H]2CO	none (no result: IDH1 mut inh)
O=S(=O)(N[C@H]1CC[C@@H](CCn2cc(-c3cccc(F)c3)nn2)O[C@@H]1CO)c1ccccc1	none
CO[C@@H]1CN(C)C(=O)c2ccc(NC(=O)Nc3ccc4c(c3)OCO4)cc2OC[C@@H](C)N(C(C)=O)C[C@H]1C	none (no result: T cruzi growth-1)
N#C[C@@H]1[C@H](c2ccc(C3=CCCC3)cc2)[C@H](CO)N1C(=O)C1CCC1	T cruzi growth-1 103 (no result: IDH1 mut inh) | T cruzi growth-2 110 | T cruzi growth-3 inactive | 3T3 cytotox inactive | NIH3T3 tox 2 inactive
CCC(=O)N1CCCCN2[C@@H](CO)[C@H](c3ccc(-c4cccc(C#N)c4)cc3)[C@@H]2C1	T cruzi growth-1 107 (no result: IDH1 mut inh) | T cruzi growth-2 inactive | T cruzi growth-3 inactive | 3T3 cytotox inactive | NIH3T3 tox 2 61
CCCNC(=O)N1[C@H](C#N)[C@H](c2ccc(C3=CCCCC3)cc2)[C@@H]1CO	T cruzi growth-1 99 (no result: KDM4C inh, IDH1 mut inh) | T cruzi growth-2 101 | T cruzi growth-3 116 | 3T3 cytotox inactive | NIH3T3 tox 2 33
C[C@@H]1CN([C@H](C)CO)C(=O)Cc2cc(N(C)C)ccc2O[C@H]1CN(C)Cc1ccc(C(=O)O)cc1	none
C[C@@H]1CN([C@@H](C)CO)S(=O)(=O)c2ccc(C#CCC3CCCC3)cc2O[C@H]1CN(C)C(=O)CN(C)C	none
COc1ccc(NC(=O)Nc2ccc3c(c2)C(=O)N([C@@H](C)CO)C[C@H](C)[C@H](CN(C)Cc2ccccc2)OCCCC[C@H](C)O3)cc1	none (no result: IDH1 mut inh)
CN1c2ccc(-c3cccc(C#N)c3)cc2[C@H]2[C@H](CCN2S(=O)(=O)c2cccc(F)c2)[C@H]1CO	none (no result: IDH1 mut inh)
Cc1ccccc1S(=O)(=O)N(C)C[C@H]1OCc2ccccc2-c2c(n(C)c3ccccc23)C(=O)N([C@H](C)CO)C[C@@H]1C	T cruzi growth-1 inconclusive (no result: IDH1 mut inh) | T cruzi growth-2 96.3 | T cruzi growth-3 inactive | 3T3 cytotox inactive | NIH3T3 tox 2 24.1
COc1ccc(CN(C)C[C@@H]2OCCCC[C@H](C)Oc3ccc(NC(=O)Nc4ccccc4)cc3C(=O)N([C@H](C)CO)C[C@@H]2C)cc1	T cruzi growth-1 114 (no result: IDH1 mut inh) | T cruzi growth-2 inactive | T cruzi growth-3 109 | 3T3 cytotox 43 | NIH3T3 tox 2 107
C[C@@H]1CN([C@@H](C)CO)C(=O)c2cc(NC(=O)CCCN(C)C)ccc2O[C@@H](C)CCCCO[C@@H]1CN(C)Cc1ccc(C(F)(F)F)cc1	none (no result: IDH1 mut inh)
CCCNC(=O)N(C)C[C@H]1Oc2cc(C#Cc3cccc(F)c3)ccc2S(=O)(=O)N([C@H](C)CO)C[C@H]1C	T cruzi growth-1 125 | T cruzi growth-2 106 | T cruzi growth-3 inactive | 3T3 cytotox inactive | NIH3T3 tox 2 66
COc1ccc2c3c([nH]c2c1)[C@H](CO)N(C(=O)C1CC1)CC31CN(Cc2nccs2)C1	none (no result: IDH1 mut inh, T cruzi growth-1)
Cc1noc(C)c1S(=O)(=O)Nc1ccc2c(c1)CC(=O)N([C@H](C)CO)C[C@H](C)[C@@H](CN(C)S(=O)(=O)c1cccs1)O2	none
